A selection: hits, their analogues and other compounds. The true share with any hit is near 2.4%.
ERAP1 HTS inh – human ERAP1 aminopeptidase inhibitors, primary screen, biochemical, single point, plate reader; Endoplasmic reticulum aminopeptidase 1 (Homo sapiens), Q9NZ08; recombinant ERAP1, Leu-AMC fluorescence, 60 min; inhibition, % at 10.7 µM; hit rate 0.15% among 340,000;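 active means mean replicate inhibition of at least 30%, or all replicates individually reaching that 30% level; inactive means mean below 30% and not every replicate reaching it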;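 further: 0% = neutral control wells and 100% = L-leucinethiol positive control wells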
Target sequence (Q9NZ08 whole entry, looked up): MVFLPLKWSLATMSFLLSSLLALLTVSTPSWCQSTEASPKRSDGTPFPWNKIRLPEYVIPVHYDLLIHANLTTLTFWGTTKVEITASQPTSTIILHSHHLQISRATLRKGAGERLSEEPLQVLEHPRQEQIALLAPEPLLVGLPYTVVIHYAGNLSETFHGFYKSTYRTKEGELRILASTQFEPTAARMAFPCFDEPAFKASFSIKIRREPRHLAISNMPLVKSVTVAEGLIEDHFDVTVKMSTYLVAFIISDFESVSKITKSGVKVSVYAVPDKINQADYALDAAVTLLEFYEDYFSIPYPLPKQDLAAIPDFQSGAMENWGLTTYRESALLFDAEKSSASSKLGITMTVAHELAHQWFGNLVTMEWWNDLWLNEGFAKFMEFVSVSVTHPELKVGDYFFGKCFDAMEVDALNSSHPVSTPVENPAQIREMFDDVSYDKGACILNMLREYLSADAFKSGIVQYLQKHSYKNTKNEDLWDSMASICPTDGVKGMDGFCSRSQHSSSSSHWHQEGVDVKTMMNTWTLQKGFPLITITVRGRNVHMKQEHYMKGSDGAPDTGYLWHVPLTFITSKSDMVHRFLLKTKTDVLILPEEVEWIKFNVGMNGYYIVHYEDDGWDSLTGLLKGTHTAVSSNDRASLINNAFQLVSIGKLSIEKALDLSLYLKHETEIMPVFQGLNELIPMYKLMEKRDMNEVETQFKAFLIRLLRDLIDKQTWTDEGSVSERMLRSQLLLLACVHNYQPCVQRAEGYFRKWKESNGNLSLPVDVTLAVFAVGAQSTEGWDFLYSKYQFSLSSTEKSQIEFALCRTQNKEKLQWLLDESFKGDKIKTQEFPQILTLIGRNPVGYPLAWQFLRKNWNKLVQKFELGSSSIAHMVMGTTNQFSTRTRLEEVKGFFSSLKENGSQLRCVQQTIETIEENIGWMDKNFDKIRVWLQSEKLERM
ARNT-TACC3 inh – disruptors of ARNT/TACC3 protein interaction, primary screen, biochemical, AlphaScreen, single concentration | Transforming acidic coiled-coil-containing protein 3 (Homo sapiens), Q9Y6A5 | AlphaScreen His-ARNT PAS-B/GST-TACC3 binding, luminescence; TACC3 fragment carries E629A point mutation | inhibition, % at 9.99 µM | hit rate 0.66% among 390,000;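 active means mean inhibition of replicates at least 50% and at least half of replicates each reaching 50%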;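 further: 0% = complete ARNT plus TACC3 wells and 100% = ARNT alone without TACC3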
S100A4 inh HTS – inhibitors of S100A4-myosin IIA peptide binding, primary screen, biochemical, fluorescence polarization, TAMRA-MyoIIA peptide; Protein S100-A4 (Homo sapiens), P26447; inhibition, % at 10.7 µM; hit rate 0.14% among 360,000; AID 652163, 2013;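 active means mean inhibition of at least 70% across replicates, with every replicate also reaching that level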
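Material: S100A4 monomer protein | Medium: HEPES pH 7.2 with CaCl2, KCl, NaCl, DTT, Triton | Reagent: Labelled myosin peptide probe, 5 nM | Doses: One dose per compound | Times: 5 min incubation before reading | Benchmarks: Neutral control DMSO, positive control TFP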
PGC1a acetyl inh – inhibitors of PGC1a acetylation signal, primary screen, cell-based, U2OS, AlphaScreen, inhibitor mode; AlphaScreen anti-acetyl-lysine; with virally co-expressed GCN5 acetyltransferase; inhibition, % at 15.6 µM; hit rate 0.17% among 350,000; AID 651687, 2012;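 active means every replicate shows inhibition of at least 40%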;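 further: 0% = neutral control wells and 100% = positive control wells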
Ecoli rRNA inh – reduced GFP signal of wild-type E. coli, primary screen, bacterial rRNA inhibitor project, GFP/RFP fluorescence, OD600, single point; E. coli WT GFP vs humanized-ribosome RFP mutants, 24 h; hits give low values; DMSO median 0, no signal -100; GFP signal change (wild-type ribosome), % (concentration not given with the values); hit rate 1.6% among 350,000;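 active means significant combined selectivity score with lowered wild-type GFP, culture density cut under 30%, mutant RFP and density less affected; inactive means any of these conditions unmet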
CASP6 VEID inh – human caspase-6 inhibitors, primary screen, biochemical, VEID-R110 fluorescence, single point, set 2; inhibition, % at 12.5 µM; purified caspase-6, Z-VEID-R110 cleavage fluorescence; hit rate 0.53% among 350,000; P55212; AID 686996, 2013;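 active means mean inhibition across replicates at least about 35%, with every replicate also reaching that limit, limit read from the data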;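 further: 0% = median of neutral control wells and 100% = no fluorescence left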
* hit, by the source's call; nt = no result given.

SMILES | ERAP1 HTS inh | ARNT-TACC3 inh | S100A4 inh HTS | PGC1a acetyl inh | Ecoli rRNA inh | CASP6 VEID inh
COc1ccc(OC)c(S(=O)(=O)Nc2ccccc2C(F)(F)F)c1 | nt | -33.4 | nt | -6.0 | nt | nt
CN(C)c1ccc(N=c2sc3ccccc3n2C)cc1 | nt | 72.3* | nt | -2.2 | nt | nt
CC(C)C#Cc1cnc2c(c1)C(=O)N([C@@H](C)CO)C[C@H](C)[C@H](CN(C)C(=O)c1cnccn1)O2 | -6.8 | -23.2 | 5.5 | -4.7 | 1.6 | -1.6
Cc1cccc(-c2cc3nc4c(c(N5CCC6(CC5)OCCO6)n3n2)CCCC4)c1 | 3.2 | -14.7 | 1.1 | 5.3 | 8.9 | 14.1
COc1ccccc1-c1ccc(SCc2ccccc2)nn1 | 0.1 | 4.8 | -2.7 | -12.4 | -33.4* | 0.4
Cc1onc(-c2c(F)cccc2Cl)c1-c1nnc(-c2ccc(C(F)(F)F)cc2)o1 | 6.6 | -3.0 | -4.0 | 5.6 | 13.1 | 1.6
N#Cc1cccc(-c2ccc3c(c2)[C@H]2[C@H](CCN2C(=O)c2ccccc2F)[C@H](CO)N3)c1 | nt | 3.0 | nt | -12.1 | -25.5* | nt
O=[N+]([O-])c1ccccc1Nc1ccccc1[N+](=O)[O-] | -4.0 | -27.9 | -1.6 | 14.6 | 5.0 | 1.1
COc1cccc(NC(=O)CN(C)C(=O)c2ccccc2Sc2ccccc2C#N)c1 | 0.1 | 1.0 | -4.4 | 1.4 | -18.3* | -95.2
CN(C)C1CCN(Cc2cc(COCc3ccccc3)c3cccnc3c2O)C1 (stereo unspecified) | nt | 75.3* | nt | nt | nt | nt
CC(C)C(=O)C1=Cc2cc([N+](=O)[O-])ccc2OC1N1CCOCC1 (stereo unspecified) | -0.1 | -1.8 | 3.2 | -1.6 | 9.7 | 6.5
COc1ccc(S(=O)(=O)N(C)C[C@H]2Oc3ccc(NC(=O)NC(C)C)cc3CC(=O)N([C@H](C)CO)C[C@@H]2C)cc1 | 1.5 | nt | -11.5 | -8.6 | -0.6 | 1.4
Oc1ccc(C=NNc2ccccn2)c(O)c1 | -2.7 | 60.3* | -2.4 | nt | -8.4 | nt
Cc1ccsc1/C=N/Nc1ncnc2nc[nH]c12 | 0.6 | 58.3* | -2.5 | -16.0 | -33.9 | -2.5
O=[N+]([O-])c1ccc(N=Nc2ccc(O)cc2O)cc1 | nt | -8.5 | nt | 10.0 | nt | nt
Cc1ccccc1NC(=S)N/N=C/c1ccc(O)cc1O | nt | 57.5* | -5.5 | 3.2 | -18.4 | 10.7
OC[C@@H]1CC[C@@H]2O[C@H](CCc3ccc(-c4ccccc4)cc3)[C@@H](n3cc(C4CC4)nn3)C[C@@H]2O1 | 3.1 | nt | -0.9 | -13.8 | nt | 0.3
C[C@@H]1CCCCO[C@H](CN(C)C)[C@H](C)CN([C@H](C)CO)C(=O)c2cc(NS(=O)(=O)c3ccccc3)ccc2O1 | nt | nt | nt | 3.4 | 0.3 | nt
CCCN(C)C[C@@H]1Oc2cc(C3=CCCCC3)ccc2S(=O)(=O)N([C@@H](C)CO)C[C@H]1C | nt | nt | nt | -22.4 | nt | nt
N#Cc1ccc(/C=N/NC(=S)Nc2ccc(S(=O)(=O)N3CCOCC3)cc2)cc1 | nt | 0.3 | -19.8 | 4.3 | -14.5 | -2.8
CC(=O)Nc1cccc(OCC(O)Cn2cnc3ccccc32)c1 (stereo unspecified) | nt | 1.4 | nt | -3.9 | nt | nt
COc1ccc(S(=O)(=O)N2CCCCN3[C@@H](CO)[C@H](c4ccc(C#CC(C)C)cc4)[C@@H]3C2)cc1 | 0.2 | 20.0 | -6.7 | -7.5 | -46.0* | 0.2
COc1cc(C(=O)NC(=S)NNC(=O)c2cnccn2)cc(OC)c1OC | nt | 65.0* | nt | 1.2 | nt | nt
COC(=O)c1cccc(N2CCCC2=O)c1 | -0.1 | -3.9 | 1.9 | 9.7 | 3.6 | -3.0
Cc1ccc2nc(-c3ccccn3)c(Nc3ccccc3C)n2c1 | -0.9 | 64.5* | 17.0 | 10.9 | -46.5 | 3.7
SMILES | ERAP1 HTS inh | ARNT-TACC3 inh | S100A4 inh HTS | PGC1a acetyl inh | Ecoli rRNA inh | CASP6 VEID inh
CC1(C(=O)NNC(=O)C2CCCCC2)CC1(Cl)Cl (stereo unspecified) | 4.3 | -0.4 | -0.8 | 1.3 | -26.9* | 2.5
NC(=O)c1c(NC(=O)c2ccc([N+](=O)[O-])o2)sc2c1CCCC2 | 4.2 | nt | -4.0 | -0.7 | -2.4 | -0.2
N#Cc1cccc(NC(=O)Cc2ccsc2)c1 | -2.2 | 17.9 | -2.8 | nt | 0.4 | 1.1
CCCOc1ccc(Cc2nn3c(=O)/c(=C/c4ccco4)sc3nc2=O)cc1 | nt | 31.9* | nt | -23.4 | nt | nt
CCc1ccccc1OCC(=O)NNCC(=O)Nc1cccc(C#N)c1 | -1.4 | nt | 26.4 | -2.8 | -19.5* | -0.6
C/C(=N\NC(=O)c1ccccc1Cl)c1ccccn1 | -7.1 | 67.0* | 1.6 | nt | 12.4 | 5.2
CCCOc1ccc2ccccc2c1/C=C1\SC(=O)NC1=O | -1.8 | 1.6 | -9.8 | 75.8* | -42.0 | 7.0
Cc1noc(C)c1NC(=O)N[C@H]1CC[C@@H](CCNC(=O)C2CCOCC2)O[C@H]1CO | -2.2 | 9.4 | 7.1 | -5.2 | 4.6 | -2.1
COC(=O)C1=CN(Cc2ccc(OC)c(OC)c2)C=C(C(=O)OC)C1c1cccc(O)c1 | -145.9 | -24.1 | -2.0 | 74.2* | -0.8 | -1.8
CCCNC(=O)N[C@H]1C=C[C@H](CC(=O)N2CCN(C)CC2)O[C@@H]1CO | 2.5 | -8.4 | 7.3 | -15.6 | -0.4 | -2.1
C[C@H](CO)N1C[C@H](C)[C@@H](CN(C)S(=O)(=O)c2cn(C)cn2)Oc2c(NC(=O)Cc3ccccc3)cccc2C1=O | nt | nt | nt | nt | 0.8 | nt
CCCN1C[C@H](C)[C@H](OC)CN(C)C(=O)c2cc(NC(=O)C3CCOCC3)ccc2OC[C@H]1C | -1.3 | -11.0 | 0.3 | 7.8 | 0.4 | 1.0
CCCc1nc2ccccc2c(=O)n1/N=C/c1ccccc1O | nt | 57.4* | nt | 4.0 | nt | nt
C=CCn1c(Sc2ncc([N+](=O)[O-])s2)n[nH]c1=O | nt | 2.0 | 1.1 | 4.2 | -28.4* | 1.3
O=C(C[C@H]1C[C@H]2c3cc(NS(=O)(=O)c4ccc(F)cc4)ccc3O[C@H]2[C@H](CO)O1)NCc1ccccc1F | -1.0 | -1.7 | 11.3 | 7.9 | -1.9 | -3.5
CC(=O)N/N=C/c1cc(C)n(-c2ccc(Br)cc2)c1C | 4.6 | -2.0 | -3.7 | 0.1 | 2.5 | 2.0
N#Cc1c(-c2ccco2)ccn(Cc2cccc(F)c2)c1=O | -4.3 | 2.1 | 3.3 | 4.9 | -16.9* | 2.9
CC(=O)N1CC(=O)N2[C@@H](CO)[C@H](c3ccc(-c4ccc(C#N)cc4)cc3)[C@@H]2C1 | nt | nt | nt | nt | 0.6 | nt
